Screening data: PubChem BioAssay, The Scripps Research Institute Molecular Screening Center
Most compounds without a hit are left out; they make up all but 1.7% or so of the library.
M5 antag – antagonists of human muscarinic M5 receptor (CHRM5); CHO-hM5 cells, Fluo-8 calcium fluorescence, ACh EC80; inhibition, % at 3 µM; 360,000 compounds, 0.59% hits;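 active = inhibition above a per-plate cutoff, the mean of that plate's test compounds plus 3 SD, cut at about 27% in these data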;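 note: 0% = acetylcholine EC80 with DMSO and 100% = DMSO without agonist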
Target sequence (P08912 whole entry, looked up): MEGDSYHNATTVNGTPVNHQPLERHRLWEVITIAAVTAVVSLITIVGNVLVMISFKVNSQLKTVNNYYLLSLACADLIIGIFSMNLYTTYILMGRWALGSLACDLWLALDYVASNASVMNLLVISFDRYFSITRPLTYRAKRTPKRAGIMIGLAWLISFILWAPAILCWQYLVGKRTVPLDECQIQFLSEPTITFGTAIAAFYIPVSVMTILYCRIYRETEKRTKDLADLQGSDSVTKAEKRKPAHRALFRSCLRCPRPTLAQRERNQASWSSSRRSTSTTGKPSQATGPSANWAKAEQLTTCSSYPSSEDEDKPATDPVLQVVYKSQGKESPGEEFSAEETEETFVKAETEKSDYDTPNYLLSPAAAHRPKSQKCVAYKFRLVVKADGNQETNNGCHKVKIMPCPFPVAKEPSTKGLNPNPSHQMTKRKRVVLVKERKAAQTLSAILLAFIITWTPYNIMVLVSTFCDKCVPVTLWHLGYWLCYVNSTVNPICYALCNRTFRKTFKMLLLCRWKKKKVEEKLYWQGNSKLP
CHRM5 agonist – agonists of human muscarinic M5 receptor (CHRM5) | P08912 | CHO-K1 hM5 cells, Fluo-8 calcium fluorescence; 0% DMSO wells, 100% maximal acetylcholine response | activation, % at 3 µM | 360,000 compounds, 0.19% hits;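 active = activation above the run's mean over test compounds plus 3 SD, cut at about 23% in these data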;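 note: signal is peak over basal fluorescence ratio across the kinetic read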
M5 PAM – CHRM5 positive allosteric modulation | AID 624038 | 360,000 compounds, 0.3% hits | activation, % at 3 µM | P08912 | CHO-K1 hM5, Fluo-8 calcium, ACh EC20 PAM; 0% = ACh EC20, 100% = ACh EC100;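 active = activation above the run cutoff, the mean activation of all test compounds plus 3 SD, cut at about 18% in these data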
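Test system: CHO-K1 hM5 cells / Doses: single-point, 3 µM nominal / Times: Post-acetylcholine fluorescence recording 140 s / Technique: Fluo-8 calcium fluorescence / Measure: Max/basal fluorescence ratio as % of EC20–EC100 ACh window / Benchmarks: low control EC20 acetylcholine (0%), high control EC100 acetylcholine (100%) / Replicates: one well per compound, no replicates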
CHO-K1 Ca ag – M1 agonist counterscreen hit in parental CHO-K1 cells; activation, % at 3 µM; Fluo-8 calcium fluorescence; scaled to maximal ATP response, vehicle zero; 360,000 compounds, 0.48% hits; in the data active = activation above about 15%;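 note: untransfected CHO-K1 host cells lacking M1 receptor as counterscreen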
CHO-K1 Ca antag – counter-screen for M1 antagonists: effect in parental CHO-K1 cells. 360,000 compounds, 0.6% hits. ATP-induced calcium, Fluo-8 fluorescence. inhibition, % at 3 µM;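 active = inhibition above a per-plate cutoff, the plate's mean sample inhibition plus 3 SD, cut at about 24% in these data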;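 note: 0% = DMSO plus EC80 ATP and 100% = DMSO alone without ATP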
CHO-K1 Ca PAM – nonselective activator or artifact in parental CHO-K1 calcium assay | ATP EC20, Fluo-8 calcium fluorescence; 0% at ATP EC20, 100% at ATP max | activation, % at 3 µM | 360,000 compounds, 0.02% hits;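 active = activation above the run cutoff, the mean activation of all test compounds plus 3 SD, cut at about 40% in these data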;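 note: peak over basal fluorescence ratio in a 140 s read after ATP addition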
The depositor's hits bear a star; . = not tested or not shown; ! = a repeat was not active.

SMILES	M5 antag	CHRM5 agonist	M5 PAM	CHO-K1 Ca ag	CHO-K1 Ca antag	CHO-K1 Ca PAM
O=C(N/N=C/c1ccc([N+](=O)[O-])o1)C(=O)Nc1ccc(C(=O)O)cc1	17.6	0.9	-5.4	0.0	-7.3	22.5
CC1CCN(c2ccc3c(c2)S(=O)(=O)c2cccc(C(=O)NCc4cccc(F)c4)c2C3=O)CC1	15.4	5.5	-8.6	4.8	-16.6	4.8
CCNc1nc(NC(C)C)nc(N(C#N)Cc2ccccc2)n1	-5.6	-0.2	4.6	15.7*	-3.5	12.7
O=C(CN1CCS(=O)(=O)CC1)N/N=C/c1cccc(C(F)(F)F)c1	14.1	-3.4	-3.5	0.7	-2.2	-3.0
C/C(Cn1nc([N+](=O)[O-])cc1C)=N\NC(=O)c1ccc(O)cc1O	-7.3	-3.0	3.8	2.2	-23.5	23.1
CCCCn1c(=O)nc2n(-c3ccc(C)cc3)c3ccccc3cc-2c1=O	1.0	-1.4	-9.0	-0.1	-4.2	11.2
O=C(NCC1CCCN1S(=O)(=O)c1cccs1)c1ccc([N+](=O)[O-])cc1 (stereo unspecified)	5.2	-6.0	-2.3	0.3	3.2	-2.8
COCc1nc2ccccc2n1CCc1ccccc1	-6.3	6.8	3.1	-0.1	26.4*	-10.1
CCc1cc(OCCCCNCc2ccccc2)ccc1Cl	8.7	1.9	-7.0	16.8*	2.4	26.4
CN(c1ccccc1)S(=O)(=O)c1cccc(NS(=O)(=O)c2cccc(C(=O)O)c2)c1	-8.7	3.8	22.9*	0.5	-3.9	7.8
COc1ccc(CCn2c(C)cc(C(=O)CSc3nnnn3-c3ccccc3)c2C)cc1	-0.6	-0.1	-0.5	-0.6	23.7*	-7.6
CC(C)(C)NC(=O)CN(C(=O)CCC(=O)Nc1nccs1)c1ccc(F)cc1	13.8	-3.0	-4.7	0.3	-6.2	4.5
COc1ccc(NC(=O)CSc2nnnn2Cc2ccccc2)cc1	-7.7	-2.4	7.7	1.6	-21.0	21.8
c1ccc(C(CN2CCOCC2)c2ccccc2)cc1	99.4*	-7.5	-3.6	-0.4	2.2	7.4
CCn1c2c(c(=N)c3c1CCC3)CCC2	31.7*	-3.8	-11.4	0.5	-10.1	-0.8
Cc1ccc2c(c1)C1(OCCCO1)C(=O)N2CC(=O)NN	0.2	3.6	5.5	0.7	-3.6	6.5
NS(=O)(=O)c1ccc(NC(=S)Nc2ccc(OCc3ccccc3)cc2)cc1	0.6	1.6	1.5	-0.1	4.1	5.4
O=C(C[C@@H]1CC[C@H](NS(=O)(=O)c2ccccc2F)[C@@H](CO)O1)NCCCN1CCOCC1	-3.0	0.7	-0.9	.	.	.
Cc1ccccc1OCc1n(CC(=O)OC2CC(C)CCC2C(C)C)c2ccccc2[n+]1C (stereo unspecified)	44.1*!	-9.3	-19.3	1.3	9.9	4.0
COc1ccc(-c2cc(C#N)nc(NN)n2)cc1	2.3	-2.9	-2.5	-0.2	-1.8	-0.3
CC1CCN(Cc2ccc(NC(=O)CC3Oc4ccccc4NC3=O)cc2)CC1 (stereo unspecified)	37.3*	-6.0	-24.6	1.2	-1.1	15.1
COc1ccc(-c2c[n+](CC(=O)OC3CC(C)CCC3C(C)C)c3n2CCC3)cc1 (stereo unspecified)	64.5*	-14.8	-31.1	0.9	1.5	7.5
COc1ccc(C(=O)NCCN2CCOCC2)c(OC)c1	-5.4	-3.2	10.1	1.4	-21.5	27.5
O=C(NNC(=O)c1ccc(-n2cncn2)c([N+](=O)[O-])c1)c1cccc(Cl)c1	0.2	1.4	-0.9	0.5	47.5*	-16.4
CC12CN3CC(C)(CN(C1)C3c1ccc3c(c1)OCO3)C2O (stereo unspecified)	3.8	-0.4	8.7	4.7	100.3*	-28.0
SMILES	M5 antag	CHRM5 agonist	M5 PAM	CHO-K1 Ca ag	CHO-K1 Ca antag	CHO-K1 Ca PAM
CCN(CC)S(=O)(=O)c1cc(NC(=O)C2CC(=O)N(Cc3ccccc3)C2)ccc1Cl (stereo unspecified)	8.0	2.0	-6.3	7.4	-2.5	12.1
COc1c2ccc(OCC/C(C)=C/C(=O)C=C(C)C)cc2nc2occc12	-4.0	2.2	20.4*	0.0	-8.9	10.4
O=C(CSc1nnc(CNC(=O)c2cccs2)o1)NC1CCCCC1	1.8	-6.4	-10.9	0.0	24.6*	-7.3
Cc1ccc(SCC(=O)N2CCCC2)cc1	-2.6	-7.0	18.8*	0.0	2.7	-7.2
CC1(O)c2ccccc2C(=O)N1CCc1ccccc1F (stereo unspecified)	3.3	-5.3	-0.2	0.1	-12.5	19.6
CN1CCC(=NNc2ncnc3sc4c(c23)CCCC4)CC1	-1.7	-1.4	-1.3	-0.1	27.1*	-6.2
CCCNC(=O)c1ccc(S(=O)(=O)c2ccc(OC)cc2)c([N+](=O)[O-])c1	16.4	5.0	-15.4	16.3*	8.5	-5.7
CC1(C)C(=O)OC(C(=O)c2ccccc2)C2(CCCCC2)C1=O (stereo unspecified)	-0.7	-6.0	-1.1	-0.2	2.6	11.0
Cc1nnc(SCC(=O)Nc2cccc(S(=O)(=O)N(C)c3ccccc3)c2)s1	31.2*	7.7	-17.8	14.1	21.4	-5.8
Cc1ccccc1NC(=O)C1CCCN(S(=O)(=O)c2ccc3c(c2)C(C)(C)C(=O)N3C)C1 (stereo unspecified)	5.2	1.5	-7.4	0.1	29.7*	-3.1
N#Cc1ccsc1NC(=O)CCN1C(=O)C2CCCCC2C1=O (stereo unspecified)	0.3	4.3	6.5	0.7	-1.5	-2.4
O=S(=O)(c1cccc(-c2nnc(SCc3nc4ccccc4s3)o2)c1)N1CCOCC1	-3.7	-13.6	-22.4	1.7	-5.2	13.4
NC(=S)Cc1nc(-c2ccccc2)cs1	15.8	2.2	-5.7	2.2	31.5*	-9.7
Nc1[nH]c2cc([N+](=O)[O-])ccc2c1-c1ccccn1	31.7*	26.0*	-16.7	10.0	11.8	-4.0
CC1CN(C(=O)CSc2nnc(-c3ccccc3)o2)CC(C)O1 (stereo unspecified)	-3.5	-1.7	21.7*	0.6	-5.4	-2.4
Cc1cc(=O)c(C(=O)O)nn1-c1ccccc1[N+](=O)[O-]	6.3	-1.4	8.2	-0.4	-12.9	12.2
Cc1ccc(NC(=O)CCNC(=O)c2ccco2)cc1F	12.8	-2.0	-1.1	2.1	-7.2	3.7
CC1=C/C(=N\OS(=O)(=O)c2ccccc2)C(C(C)C)=CC1=O	78.8*	27.0*	-9.1	0.4	2.9	9.7
OC(COc1ccccc1)CN1CCCCCC1 (stereo unspecified)	-1.7	-5.9	1.9	-0.5	7.4	-2.6
COc1ccccc1N1CCN(C(=O)Cn2c(=O)[nH]c3ccsc3c2=O)CC1	-3.8	-3.6	-8.9	0.1	-3.9	-9.8
